UCH37 DUB inh: inhibitors of human UCH37 deubiquitinase, primary screen, biochemical, Ub-AMC cleavage, fluorescence. Ubiquitin carboxyl-terminal hydrolase isozyme L5 (Homo sapiens), Q9Y5K5. purified proteasome/UCH37. inhibition, % (no concentration beside the values). 330,000 compounds, 0.33% hits;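 active = mean inhibition over replicate wells above about 20%, limit read from the data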;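 also: 0% = compound-free wells with enzyme and 100% = wells lacking proteasome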
Target sequence (Q9Y5K5 whole entry, looked up): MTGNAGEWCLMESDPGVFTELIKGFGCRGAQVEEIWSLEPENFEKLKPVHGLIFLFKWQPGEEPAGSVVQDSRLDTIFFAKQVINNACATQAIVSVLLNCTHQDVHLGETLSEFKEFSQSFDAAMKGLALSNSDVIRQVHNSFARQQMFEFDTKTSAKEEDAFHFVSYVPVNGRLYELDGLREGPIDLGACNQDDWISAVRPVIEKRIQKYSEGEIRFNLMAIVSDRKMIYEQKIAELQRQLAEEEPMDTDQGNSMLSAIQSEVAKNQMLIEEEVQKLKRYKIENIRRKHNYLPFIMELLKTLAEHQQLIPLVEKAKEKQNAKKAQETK
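Material: human UCH37 enzyme supplied as purified proteasome complex / Amount: 0.15 nM proteasome as dispensed / Buffer or medium: pH 7.4 Tris-HCl (50 mM) with ovalbumin, ATP-MgCl2, DTT / Times: preincubation 30 min, reaction 25 min, room temperature / Technique: AMC fluorescence from Ub-AMC cleavage, excitation 355 nm, emission 460 nm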
Rin1 Abl inh: inhibitors of Rin1-Abl protein binding, primary screen, biochemical, TR-FRET. AID 588664, 2011. Tyrosine-protein kinase ABL1 (Homo sapiens) + Ras and Rab interactor 1 (Homo sapiens), …. 360,000 compounds, 0.4% hits. inhibition, % at 7.35 µM; in the data active = inhibition above about 5%, passing the limit was not always enough
ATG4B inhibitor: ATG4B protease inhibitors, primary screen, biochemical, fluorescence, uHTS; Cysteine protease ATG4B (Homo sapiens), Q9Y4P1; ATG4B cleavage of LC3-PLA2, NBD-HPC fluorescence, 1 h; inhibition, % at 8.33 µM; 340,000 compounds, 0.51% hits; in the data active = inhibition above about 40%
TbMetRS inhib: T. brucei MetRS inhibitors, primary screen, biochemical, luminescence. methionyl-tRNA synthetase (Trypanosoma brucei brucei). 360,000 compounds, 0.4% hits. inhibition, % at 11.9 µM. purified T. brucei MetRS, ATP depletion, Kinase-Glo luminescence;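 active = inhibition above a per-plate cutoff of the control wells' mean inhibition plus 3 SD, cut at about 5.5% in these data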;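 also: 0% = DMSO wells median and 100% = median of wells with control inhibitor compound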
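Test system: purified T. brucei MetRS enzyme. Also added: ATP, methionine and E. coli bulk tRNA substrates. Compound: 11.9 µM single point. Schedule: 15 min enzyme-compound preincubation, 2 h reaction, 10 min detection, 25 °C. Signal: luciferase luminescence of residual ATP, Kinase-Glo. Evaluation: percent inhibition versus plate control medians. Controls: DMSO wells, low control.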
ATG4B confirm: ATG4B protease inhibitors, retest, confirmation, biochemical, fluorescence, single concentration. ATG4B protease fluorescent substrate cleavage assay. AID 504757, 2011. shares compounds with ATG4B inhibitor. 320 compounds, 92% hits. inhibition, % at 8.33 µM; in the data active = inhibition above about 39%
PLA2 counter: PLA2 enzyme inhibition, counter-screen for ATG4B inhibitor project, biochemical, single concentration, uHTS hits; purified PLA2, NBD-C6-HPC fluorescence, 45 min; inhibition, % at 8.33 µM; 1,600 compounds, 66% hits; shares compounds with ATG4B inhibitor; in the data active = inhibition above about 50%
Target sequence (P04054 whole entry, looked up): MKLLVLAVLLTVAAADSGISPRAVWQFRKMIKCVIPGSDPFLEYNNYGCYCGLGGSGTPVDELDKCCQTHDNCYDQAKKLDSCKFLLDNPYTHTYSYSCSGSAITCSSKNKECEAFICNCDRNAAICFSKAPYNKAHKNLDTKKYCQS
Numbers without * were called inactive; / = not tested or not shown. The list is not random: actives were taken first. Their share in the collection is about 1.4%.

SMILES	UCH37 DUB inh	Rin1 Abl inh	ATG4B inhibitor	TbMetRS inhib	PLA2 counter	others
COc1ccc(C2/C(=C(/O)c3ccc4c(c3)CC(C)O4)C(=O)C(=O)N2CCN2CCOCC2)cc1 (stereo not given)	4	-3	-8	-1	/
Cc1ccc(S(=O)(=O)Nc2ccc(-c3nnc(SCc4ccccc4Cl)o3)cc2)cc1	2	0	52*	0	46
C=CCN=C(C)C1=C(O)C(C)OC1=O (stereo not given)	0	-2	0	0	/
O=C(NCc1cccc(Cl)c1)c1ccc(S(=O)(=O)Nc2cccc(C(F)(F)F)c2)cc1	-2	-1	58*	2	60*
COc1ccc(CCNC(=O)CSc2nc3c(c(=O)n(C)c(=O)n3C)n2C(C)C)cc1OC	1	2	1	-1	/
COc1cc2c(cc1NC(=O)COc1ccccc1OC)oc1ccccc12	-22	3	3	1	/
CC(/C=C1\SC(=S)N(CCCC(=O)Nc2ccc(C(=O)O)cc2)C1=O)=C\c1ccccc1	2	1	65*	1	28	ATG4B confirm=41*
O=C(NCc1cccc(C(F)(F)F)c1)c1cc(Cl)cc(Cl)c1	4	0	52*	0	42	ATG4B confirm=60*
Cc1[nH]n(-c2ccccc2)c(=O)c1C=NCc1ccco1	2	/	/	/	/
Cn1c(CC(=O)Nc2ccccc2Cl)nnc1SCC(=O)NC1CCCCC1	0	1	2	-2	/
CCOC(=O)CCCCCC(=O)Nc1ccc2c(c1)C(=O)N([C@@H](C)CO)C[C@@H](C)[C@H](CN(C)C(=O)c1ccncc1)OCCCC[C@H](C)O2	/	5	/	-1	/
Cc1ccc(C(=O)Nc2ncc(Cc3ccccc3)s2)o1	3	1	43*	0	64*
Cn1c(CCCOc2ccc(Cl)cc2Cl)nnc1SCC(=O)Nc1ccc(F)c(Cl)c1	1	2	-2	0	/
CCSc1nnc(NC(=O)CSc2nnc(Cc3cccn3C)n2CCc2ccccc2)s1	5	2	58*	0	52*
C=CCn1c(COc2ccccc2-c2ccccc2)nnc1SCC(=O)NC(=O)NCc1ccco1	5	-2	75*	-1	85*
Cc1ccc(/C=c2\sc3nc(-c4ccccc4Br)nn3c2=O)o1	/	-9	48*	0	-7
Cc1ccc(-c2nc3ccccc3[nH]2)cc1NC(=O)c1ccc2c(c1)OCO2	3	5	20	-1	/
O=C(Nc1nc2c(cc3c4c(cccc42)CC3)s1)c1ccccc1Cl	-78	-2	43*	-1	45	ATG4B confirm=60*
CCOc1ccc(NC(=O)CN2CCN(CC(=O)c3ccc(OC)c(OC)c3)CC2)cc1	5	0	-8	-1	/
O=c1c2ccccc2nc(-c2ccoc2)n1CCc1ccccc1	2	1	42*	-1	36	ATG4B confirm=65*
COc1cc2c(cc1NC(=O)COC(=O)[C@@H](NS(=O)(=O)c1ccccc1)C(C)C)oc1ccccc12	-2	0	76*	0	83*
Cc1ccc(-c2nc3ccccc3[nH]2)cc1NC(=S)NC(=O)c1ccccc1Br	0	0	41*	0	61*
O=C(Nc1ccc(N2CCCCCC2)cc1)c1ccccc1Cl	1	-2	51*	0	50
Cc1ccc(C)c(N2CCN(CC(=O)Nc3ccc4[nH]c(=O)[nH]c4c3)CC2)c1	6	-1	-1	0	/
O=C(c1ccc(Cl)c(Cl)c1)N1CCC(=O)N([C@H](COCc2ccccc2)Cc2ccccc2)CC1	/	/	/	0	/
SMILES	UCH37 DUB inh	Rin1 Abl inh	ATG4B inhibitor	TbMetRS inhib	PLA2 counter	others
O=C(O)c1cccc2c(-c3ccccc3)c(-c3ccccc3)[nH]c12	-3	-4	69*	0	75*
O=C(Nc1sc(-c2ccccc2)cc1C(=O)O)c1ccccc1	-14	-2	68*	-1	81*
CC(C)CCOc1ccc(/C=C2\CCn3c2nc2cc(C(=O)O)ccc2c3=O)cc1	-117	-1	97*	-1	92*
COc1ccc(-c2csc(NC(=O)c3ccccc3NS(=O)(=O)c3ccc(F)c(F)c3)n2)cc1	-6	1	69*	0	80*
CCN(CC)CCCn1c2c(c(SCC(=O)Nc3cc(OC)cc(OC)c3)nc1=O)CCC2	/	2	-8	-1	/
CCOC(=O)c1cn(CC)c2ccc(S(=O)(=O)N3CC(C)CC(C)C3)cc2c1=O (stereo not given)	7	-6	5	-1	/
CSC(=S)N/N=C/c1ccc(Br)cc1	/	3	0	0	/
Cc1ccc(S(=O)(=O)C2C(=O)N(C)C3(C)CC2c2ccccc2O3)cc1 (stereo not given)	6	1	66*	0	74*
CCCOc1ccc(-c2nc(SCc3ccccc3)[nH]c(=O)c2C#N)cc1OC	-36	5	52*	0	85*
Cc1cc(C(=O)NP(=O)(N2CCOCC2)N2CCOCC2)c(C)n1-c1ccc(Br)cc1	4	-2	-7	-1	/
O=c1c2ccccc2c(-c2ccc(O)cc2)nn1-c1cccc(C(F)(F)F)c1	0	-1	60*	-1	72*
CCOc1ccccc1OCCCC(=O)Nc1cc(S(=O)(=O)N2CCOCC2)ccc1OC	0	1	-12	0	/
CSc1nc(N2CCOCC2)c2c3c(sc2n1)CCCC3	0	-2	37	0	/
C=CCNC(=O)Cn1nc(-c2ccccc2)ccc1=O	2	0	-9	-1	/
Cc1cc(C)c(OCC(=O)Nc2cccc(NC(=O)c3ccco3)c2)c(Br)c1	5	4	60*	0	63*
O=C(NC(c1ccc(Cl)cc1)c1cnccn1)C1CCN(Cc2ccccc2)CC1 (stereo not given)	/	2	/	0	/
CSc1ccc(CN2CCC(Oc3cccc(C(=O)N4CCCC4)c3)CC2)cc1	3	-1	2	0	/
Cc1cc(C(=O)CSc2nnc(-c3cccnc3)n2-c2ccccc2F)c(C)n1C	2	5	1	0	/
Cc1ccccc1Cn1cc(NC(=O)CSc2nc3c(c(C(F)(F)F)n2)CCc2ccccc2-3)cn1	-5	-1	78*	0	73*
N#C/C(=N\Nc1cccc([N+](=O)[O-])c1)C(=O)c1ccc(Br)cc1	/	-1	57*	1	80*
Cc1ccc(-c2csc(NC(=O)c3cccc(C)c3)c2C(=O)O)cc1	-1	-1	45*	0	52*
Cc1c(Cl)cccc1NC(=S)NC1CCN(Cc2ccccc2)CC1	-2	0	48*	0	58*
